Source: ChEMBL document CHEMBL1240446, “Synthesis and biological activities of novel amine-derived bis-azoles as potential antibacterial and antifungal agents” (2010)
Values after ≈ are worked out from the molar mass of the structure shown.

Key:
Type in all cases: functional
[1] = system: Bacillus subtilis; test: Antibacterial activity against Bacillus subtilis ATCC 21216 after 24 hrs by micro-broth dilution method; conditions: ATCC 21216, 24 h
In short: (§1)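 MIC by broth microdilution following NCCLS methods. Inoculum adjusted in sterile saline to 1×10^4–1×10^5 CFU. Compounds from DMSO stocks, two-fold serial dilutions in Mueller-Hinton broth at 256 down to 0.25 µg/mL. Incubation 37 °C, 24 h. DMSO solvent control at matching dilutions. Growth read visually and spectrophotometrically. MIC is the lowest concentration arresting growth.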

[2] = system: Pseudomonas aeruginosa; test: Antibacterial activity against Pseudomonas aeruginosa ATCC 27853 after 24 hrs by micro-broth dilution method; conditions: ATCC 27853, 24 h; in short: as §1
[3] = system: Escherichia coli; test: Antibacterial activity against Escherichia coli ATCC 25922 after 24 hrs by micro-broth dilution method; conditions: ATCC 25922, 24 h; in short: as §1
[4] = system: Staphylococcus aureus; test: Antibacterial activity against Staphylococcus aureus ATCC 29213 after 24 hrs by micro-broth dilution method; conditions: ATCC 29213, 24 h
In short: (§2)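 Broth microdilution per NCCLS in Mueller-Hinton broth. Inoculum adjusted in sterile saline to 1×10^4–1×10^5 CFU. Compounds taken from DMSO stocks and serially diluted two-fold to final 256–0.25 µg/mL (11 levels). Incubation 37 °C, 24 h, with a DMSO solvent control. Growth read visually and spectrophotometrically. MIC is the lowest concentration that arrests growth.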

[5] = system: Aspergillus fumigatus; test: Antifungal activity against Aspergillus fumigatus ATCC 96918 after 24 hrs by micro-broth dilution method; conditions: ATCC 96918, 24 h
In short: (§3)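 Broth microdilution per NCCLS. Spore suspension in sterile distilled water, taken from 1-day-old cultures on Sabouraud agar, final 1–5×10^3 spores/mL. Compounds diluted from stocks in RPMI 1640 to eleven concentrations, 0.25–256 µg/mL. Incubation 35 °C, 24 h. Growth scored visually and spectrophotometrically. MIC is the lowest concentration arresting fungal growth.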

[6] = system: Candida albicans; test: Antifungal activity against Candida albicans ATCC 76615 after 24 hrs by micro-broth dilution method; conditions: ATCC 76615, 24 h; in short: as §3
[7] = system: Staphylococcus aureus; test: Antibacterial activity against methicillin-resistant Staphylococcus aureus N315 after 24 hrs by micro-broth dilution method; conditions: N315, 24 h; in short: as §2
[8] = system: Bacillus; test: Antibacterial activity against Bacillus proteus ATCC 13315 after 24 hrs by micro-broth dilution method; conditions: ATCC 13315, 24 h; in short: as §1

| Structure (SMILES) | MIC [1] | MIC [2] | MIC [3] | MIC [4] | MIC [5] | MIC [6] | MIC [7] | MIC [8] |
| --- | --- | --- | --- | --- | --- | --- | --- | --- |
| OCCN(CCO)Cc1ccc(Cl)c(Cl)c1 | 128 µg/mL (≈ 485 µM) | > 256 µg/mL | 128 µg/mL (≈ 485 µM) | 256 µg/mL (≈ 969 µM) | > 256 µg/mL | > 256 µg/mL | > 256 µg/mL | 128 µg/mL (≈ 485 µM) |
| Clc1ccc(CN(CCn2ccnc2)CCn2ccnc2)c(Cl)c1.O=[N+]([O-])O | 16 µg/mL | 4 µg/mL | 32 µg/mL | 16 µg/mL | > 256 µg/mL | 128 µg/mL | 16 µg/mL | 64 µg/mL |
| Clc1ccc(CN(CCn2ccnc2)CCn2ccnc2)cc1Cl.O=[N+]([O-])O | 16 µg/mL | 64 µg/mL | 4 µg/mL | 16 µg/mL | 64 µg/mL | > 256 µg/mL | 16 µg/mL | 32 µg/mL |
| Fc1ccc(CN(CCn2cncn2)CCn2cncn2)c(F)c1 | 64 µg/mL (≈ 192 µM) | 8 µg/mL (≈ 24 µM) | 64 µg/mL (≈ 192 µM) | 128 µg/mL (≈ 384 µM) | > 256 µg/mL | > 256 µg/mL | > 256 µg/mL | > 256 µg/mL |
| Clc1ccc(CN(CCn2cncn2)CCn2cncn2)cc1Cl | 32 µg/mL (≈ 87.4 µM) | 64 µg/mL (≈ 175 µM) | 32 µg/mL (≈ 87.4 µM) | 64 µg/mL (≈ 175 µM) | > 256 µg/mL | > 256 µg/mL | 256 µg/mL (≈ 699 µM) | 0.5 µg/mL (≈ 1.37 µM) |
| Fc1ccc(CN(CCn2ccnc2)CCn2ccnc2)c(F)c1 | 32 µg/mL (≈ 96.6 µM) | 128 µg/mL (≈ 386 µM) | 64 µg/mL (≈ 193 µM) | 32 µg/mL (≈ 96.6 µM) | > 256 µg/mL | > 256 µg/mL | 32 µg/mL (≈ 96.6 µM) | 64 µg/mL (≈ 193 µM) |
| Clc1ccc(CN(CCn2ccnc2)CCn2ccnc2)c(Cl)c1 | 32 µg/mL (≈ 87.8 µM) | 4 µg/mL (≈ 11 µM) | 16 µg/mL (≈ 43.9 µM) | 8 µg/mL (≈ 22 µM) | > 256 µg/mL | 128 µg/mL (≈ 351 µM) | 16 µg/mL (≈ 43.9 µM) | 32 µg/mL (≈ 87.8 µM) |
| Clc1ccc(CN(CCn2ccnc2)CCn2ccnc2)cc1Cl | 16 µg/mL (≈ 43.9 µM) | 64 µg/mL (≈ 176 µM) | 16 µg/mL (≈ 43.9 µM) | 16 µg/mL (≈ 43.9 µM) | 64 µg/mL (≈ 176 µM) | > 256 µg/mL | 32 µg/mL (≈ 87.8 µM) | 64 µg/mL (≈ 176 µM) |
| Clc1cccc(CN(CCn2ccnc2)CCn2ccnc2)c1 | 128 µg/mL (≈ 388 µM) | 32 µg/mL (≈ 97 µM) | 32 µg/mL (≈ 97 µM) | 64 µg/mL (≈ 194 µM) | > 256 µg/mL | > 256 µg/mL | > 256 µg/mL | 64 µg/mL (≈ 194 µM) |
| Clc1ccc(CN(CCn2ccnc2)CCn2ccnc2)cc1 | 64 µg/mL (≈ 194 µM) | 64 µg/mL (≈ 194 µM) | 32 µg/mL (≈ 97 µM) | 64 µg/mL (≈ 194 µM) | > 256 µg/mL | > 256 µg/mL | 64 µg/mL (≈ 194 µM) | 128 µg/mL (≈ 388 µM) |
| Fc1ccc(CN(CCn2cnc3ccccc32)CCn2cnc3ccccc32)c(F)c1 | 64 µg/mL (≈ 148 µM) | > 256 µg/mL | 128 µg/mL (≈ 297 µM) | 64 µg/mL (≈ 148 µM) | > 256 µg/mL | > 256 µg/mL | > 256 µg/mL | 64 µg/mL (≈ 148 µM) |
| Clc1ccc(CN(CCn2cnc3ccccc32)CCn2cnc3ccccc32)c(Cl)c1 | 32 µg/mL (≈ 68.9 µM) | 32 µg/mL (≈ 68.9 µM) | 128 µg/mL (≈ 276 µM) | 32 µg/mL (≈ 68.9 µM) | > 256 µg/mL | > 256 µg/mL | 64 µg/mL (≈ 138 µM) | 32 µg/mL (≈ 68.9 µM) |
| Cc1cc2ncn(CCN(CCn3cnc4cc(C)c(C)cc43)Cc3ccc(Cl)cc3Cl)c2cc1C | 64 µg/mL (≈ 123 µM) | 128 µg/mL (≈ 246 µM) | 16 µg/mL (≈ 30.7 µM) | 128 µg/mL (≈ 246 µM) | > 256 µg/mL | > 256 µg/mL | > 256 µg/mL | 32 µg/mL (≈ 61.5 µM) |
| Cl.Fc1ccc(CN(CCn2cncn2)CCn2cncn2)c(F)c1 | 32 µg/mL | 8 µg/mL | 64 µg/mL | 64 µg/mL | 256 µg/mL | 32 µg/mL | > 256 µg/mL | 256 µg/mL |
| Cl.Clc1ccc(CN(CCn2cncn2)CCn2cncn2)c(Cl)c1 | 128 µg/mL | 16 µg/mL | 32 µg/mL | 16 µg/mL | 128 µg/mL | 0.25 µg/mL | 128 µg/mL | 4 µg/mL |
| Cl.Clc1ccc(CN(CCn2cncn2)CCn2cncn2)cc1Cl | 16 µg/mL | 32 µg/mL | 32 µg/mL | 32 µg/mL | 256 µg/mL | 128 µg/mL | 32 µg/mL | 0.25 µg/mL |
| Cl.Fc1ccc(CN(CCn2ccnc2)CCn2ccnc2)c(F)c1 | 8 µg/mL | 64 µg/mL | 16 µg/mL | 16 µg/mL | > 256 µg/mL | 128 µg/mL | 16 µg/mL | 32 µg/mL |
| Cl.Clc1ccc(CN(CCn2ccnc2)CCn2ccnc2)c(Cl)c1 | 8 µg/mL | 4 µg/mL | 16 µg/mL | 4 µg/mL | > 256 µg/mL | 64 µg/mL | 8 µg/mL | 32 µg/mL |
| Cl.Clc1ccc(CN(CCn2ccnc2)CCn2ccnc2)cc1Cl | 4 µg/mL | 32 µg/mL | 4 µg/mL | 4 µg/mL | 32 µg/mL | > 256 µg/mL | 8 µg/mL | 16 µg/mL |
| Fc1ccc(CN(CCn2cncn2)CCn2cncn2)c(F)c1.O=[N+]([O-])O | 32 µg/mL | 16 µg/mL | 128 µg/mL | 128 µg/mL | > 256 µg/mL | 64 µg/mL | > 256 µg/mL | > 256 µg/mL |
| Clc1ccc(CN(CCn2cncn2)CCn2cncn2)cc1Cl.O=[N+]([O-])O | 16 µg/mL | 64 µg/mL | 32 µg/mL | 16 µg/mL | > 256 µg/mL | 256 µg/mL | 64 µg/mL | 0.25 µg/mL |
| Fc1ccc(CN(CCn2ccnc2)CCn2ccnc2)c(F)c1.O=[N+]([O-])O | 16 µg/mL | 64 µg/mL | 32 µg/mL | 32 µg/mL | > 256 µg/mL | 128 µg/mL | 32 µg/mL | 64 µg/mL |
| O=C(N[C@H](CO)[C@H](O)c1ccc([N+](=O)[O-])cc1)C(Cl)Cl [CHLORAMPHENICOL] | 8 µg/mL (≈ 24.8 µM) | 64 µg/mL (≈ 198 µM) | 8 µg/mL (≈ 24.8 µM) | 8 µg/mL (≈ 24.8 µM) |  |  | 16 µg/mL (≈ 49.5 µM) | 8 µg/mL (≈ 24.8 µM) |
| OC(Cn1cncn1)(Cn1cncn1)c1ccc(F)cc1F [FLUCONAZOLE] |  |  |  |  | 256 µg/mL (≈ 836 µM) | 0.5 µg/mL (≈ 1.63 µM) |  |  |
| CCn1cc(C(=O)O)c(=O)c2cc(F)c(N3CCNCC3)cc21 [NORFLOXACIN] | 1 µg/mL (≈ 3.13 µM) | 2 µg/mL (≈ 6.26 µM) | 0.5 µg/mL (≈ 1.57 µM) | 0.25 µg/mL (≈ 0.783 µM) |  |  | 0.25 µg/mL (≈ 0.783 µM) | 1 µg/mL (≈ 3.13 µM) |
